From ChEMBL document CHEMBL3046382, “Synthesis and insecticidal activities and SAR studies of novel benzoheterocyclic diacylhydrazine derivatives” (2009)

Tests used:
Type in all cases: functional
Culicidae [1] = assay: Toxicity against fourth-instar larvae of Culex pipiens pallens assessed as mortality at 1 mg/kg measured after 7 to 10 days
In short: (§1)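 For each concentration, 1 mL of dilution was added to 99 mL water and 20 fourth-instar larvae introduced. Percentage mortality assessed 7–10 days after treatment.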

Mythimna separata [2] = assay: Stomach toxicity in fourth-instar Mythimna separata(Oriental armyworm) larvae in compound treated corn leaves assessed as mortality at 200 mg/kg measured after 4 days; details: 96 h
Culicidae [3] = assay: Toxicity against fourth-instar larvae of Culex pipiens pallens assessed as mortality at 2 mg/kg measured after 7 to 10 days; in short: as §1
Culicidae [4] = assay: Toxicity against fourth-instar larvae of Culex pipiens pallens assessed as mortality at 0.5 mg/kg measured after 7 to 10 days; in short: as §1
Mythimna separata [5] = assay: Stomach toxicity in fourth-instar Mythimna separata (Oriental armyworm) larvae in compound treated corn leaves assessed as mortality at 100 mg/kg measured after 4 days; details: 96 h
Mythimna separata [6] = assay: Stomach toxicity in fourth-instar Mythimna separata (Oriental armyworm) larvae in compound treated corn leaves assessed as mortality at 50 mg/kg measured after 4 days; details: 96 h
Mythimna separata [7] = assay: Stomach toxicity in fourth-instar Mythimna separata (Oriental armyworm) larvae in compound treated corn leaves assessed as mortality at 25 mg/kg measured after 4 days; details: 96 h
Mythimna separata [8] = assay: Stomach toxicity in fourth-instar Mythimna separata (Oriental armyworm) larvae in compound treated corn leaves assessed as mortality at 10 mg/kg measured after 4 days; details: 96 h

Cc1c(C(=O)NN(C(=O)c2ccccc2[N+](=O)[O-])C(C)(C)C)ccc2c1CC(C)(C)O2
mortality at 1 mg/kg (Culicidae [1]): 20%
mortality at 200 mg/kg (Mythimna separata [2]): 50%
mortality at 2 mg/kg (Culicidae [3]): 40%
mortality at 0.5 mg/kg (Culicidae [4]): 10%
mortality at 100 mg/kg (Mythimna separata [5]): 0%

COc1ccccc1C(=O)N(NC(=O)c1ccc2c(c1C)CC(C)(C)O2)C(C)(C)C
mortality at 1 mg/kg (Culicidae [1]): 10%
mortality at 200 mg/kg (Mythimna separata [2]): 0%
mortality at 2 mg/kg (Culicidae [3]): 20%
mortality at 0.5 mg/kg (Culicidae [4]): 0%
mortality at 100 mg/kg (Mythimna separata [5]): 0%

Cc1c(C(=O)NN(C(=O)c2ccc([N+](=O)[O-])cc2)C(C)(C)C)ccc2c1CC(C)O2 (stereo unspecified)
mortality at 1 mg/kg (Culicidae [1]): 0%
mortality at 200 mg/kg (Mythimna separata [2]): 60%
mortality at 2 mg/kg (Culicidae [3]): 40%
mortality at 100 mg/kg (Mythimna separata [5]): 0%

Cc1c(C(=O)NN(C(=O)c2ccc(Cl)cc2Cl)C(C)(C)C)ccc2c1CC(C)(C)O2
mortality at 50 mg/kg (Mythimna separata [6]): 0%
mortality at 1 mg/kg (Culicidae [1]): 0%
mortality at 200 mg/kg (Mythimna separata [2]): 90%
mortality at 2 mg/kg (Culicidae [3]): 50%
mortality at 100 mg/kg (Mythimna separata [5]): 10%

Cc1c(C(=O)NN(C(=O)c2ccccc2)C(C)(C)C)ccc2c1CC(C)O2 (stereo unspecified)
mortality at 25 mg/kg (Mythimna separata [7]): 80%
mortality at 50 mg/kg (Mythimna separata [6]): 90%
mortality at 10 mg/kg (Mythimna separata [8]): 0%
mortality at 1 mg/kg (Culicidae [1]): 0%
mortality at 200 mg/kg (Mythimna separata [2]): 100%
mortality at 2 mg/kg (Culicidae [3]): 0%
mortality at 100 mg/kg (Mythimna separata [5]): 100%

Cc1c(C(=O)NN(C(=O)c2cccc([N+](=O)[O-])c2)C(C)(C)C)ccc2c1CC(C)O2 (stereo unspecified)
mortality at 1 mg/kg (Culicidae [1]): 10%
mortality at 200 mg/kg (Mythimna separata [2]): 20%
mortality at 2 mg/kg (Culicidae [3]): 20%
mortality at 0.5 mg/kg (Culicidae [4]): 0%
mortality at 100 mg/kg (Mythimna separata [5]): 0%

Cc1c(C(=O)NN(C(=O)c2cccc([N+](=O)[O-])c2)C(C)(C)C)ccc2c1CC(C)(C)O2
mortality at 1 mg/kg (Culicidae [1]): 20%
mortality at 200 mg/kg (Mythimna separata [2]): 10%
mortality at 2 mg/kg (Culicidae [3]): 30%
mortality at 0.5 mg/kg (Culicidae [4]): 10%
mortality at 100 mg/kg (Mythimna separata [5]): 0%

Cc1c(C(=O)NN(C(=O)c2cc([N+](=O)[O-])cc([N+](=O)[O-])c2)C(C)(C)C)ccc2c1CC(C)O2 (stereo unspecified)
mortality at 1 mg/kg (Culicidae [1]): 20%
mortality at 200 mg/kg (Mythimna separata [2]): 20%
mortality at 2 mg/kg (Culicidae [3]): 30%
mortality at 0.5 mg/kg (Culicidae [4]): 10%
mortality at 100 mg/kg (Mythimna separata [5]): 0%

Cc1c(C(=O)NN(C(=O)c2ccc(Cl)cc2)C(C)(C)C)ccc2c1CC(C)O2 (stereo unspecified)
mortality at 25 mg/kg (Mythimna separata [7]): 90%
mortality at 50 mg/kg (Mythimna separata [6]): 100%
mortality at 10 mg/kg (Mythimna separata [8]): 0%
mortality at 1 mg/kg (Culicidae [1]): 0%
mortality at 200 mg/kg (Mythimna separata [2]): 100%
mortality at 2 mg/kg (Culicidae [3]): 0%
mortality at 100 mg/kg (Mythimna separata [5]): 100%

Cc1c(C(=O)NN(C(=O)c2ccccc2)C(C)(C)C)ccc2c1CC(C)(C)O2
mortality at 50 mg/kg (Mythimna separata [6]): 0%
mortality at 1 mg/kg (Culicidae [1]): 30%
mortality at 200 mg/kg (Mythimna separata [2]): 40%
mortality at 2 mg/kg (Culicidae [3]): 50%
mortality at 0.5 mg/kg (Culicidae [4]): 10%
mortality at 100 mg/kg (Mythimna separata [5]): 10%

Cc1c(C(=O)NN(C(=O)c2cc([N+](=O)[O-])cc([N+](=O)[O-])c2)C(C)(C)C)ccc2c1CC(C)(C)O2
mortality at 1 mg/kg (Culicidae [1]): 20%
mortality at 200 mg/kg (Mythimna separata [2]): 40%
mortality at 2 mg/kg (Culicidae [3]): 30%
mortality at 0.5 mg/kg (Culicidae [4]): 10%
mortality at 100 mg/kg (Mythimna separata [5]): 0%

Cc1c(C(=O)NN(C(=O)c2cccc(Cl)c2)C(C)(C)C)ccc2c1CC(C)(C)O2
mortality at 50 mg/kg (Mythimna separata [6]): 0%
mortality at 1 mg/kg (Culicidae [1]): 0%
mortality at 200 mg/kg (Mythimna separata [2]): 80%
mortality at 2 mg/kg (Culicidae [3]): 10%
mortality at 100 mg/kg (Mythimna separata [5]): 10%

Cc1c(C(=O)NN(C(=O)c2ccc(Cl)cc2Cl)C(C)(C)C)ccc2c1CC(C)O2 (stereo unspecified)
mortality at 25 mg/kg (Mythimna separata [7]): 90%
mortality at 50 mg/kg (Mythimna separata [6]): 100%
mortality at 10 mg/kg (Mythimna separata [8]): 0%
mortality at 1 mg/kg (Culicidae [1]): 0%
mortality at 200 mg/kg (Mythimna separata [2]): 100%
mortality at 2 mg/kg (Culicidae [3]): 0%
mortality at 100 mg/kg (Mythimna separata [5]): 100%

Cc1c(C(=O)NN(C(=O)c2ccc(Cl)cc2)C(C)(C)C)ccc2c1CC(C)(C)O2
mortality at 50 mg/kg (Mythimna separata [6]): 0%
mortality at 1 mg/kg (Culicidae [1]): 10%
mortality at 200 mg/kg (Mythimna separata [2]): 90%
mortality at 2 mg/kg (Culicidae [3]): 60%
mortality at 0.5 mg/kg (Culicidae [4]): 0%
mortality at 100 mg/kg (Mythimna separata [5]): 10%

Cc1cccc(C(=O)N(NC(=O)c2ccc3c(c2C)CC(C)(C)O3)C(C)(C)C)c1
mortality at 25 mg/kg (Mythimna separata [7]): 0%
mortality at 50 mg/kg (Mythimna separata [6]): 30%
mortality at 1 mg/kg (Culicidae [1]): 10%
mortality at 200 mg/kg (Mythimna separata [2]): 100%
mortality at 2 mg/kg (Culicidae [3]): 50%
mortality at 0.5 mg/kg (Culicidae [4]): 10%
mortality at 100 mg/kg (Mythimna separata [5]): 90%

COc1ccc(C(=O)N(NC(=O)c2ccc3c(c2C)CC(C)(C)O3)C(C)(C)C)cc1
mortality at 1 mg/kg (Culicidae [1]): 0%
mortality at 200 mg/kg (Mythimna separata [2]): 60%
mortality at 2 mg/kg (Culicidae [3]): 10%
mortality at 100 mg/kg (Mythimna separata [5]): 0%

Cc1c(C(=O)NN(C(=O)c2ccc([N+](=O)[O-])cc2)C(C)(C)C)ccc2c1CC(C)(C)O2
mortality at 1 mg/kg (Culicidae [1]): 0%
mortality at 200 mg/kg (Mythimna separata [2]): 10%
mortality at 2 mg/kg (Culicidae [3]): 20%
mortality at 100 mg/kg (Mythimna separata [5]): 0%

Cc1cc(C)cc(C(=O)N(NC(=O)c2ccc3c(c2C)CC(C)(C)O3)C(C)(C)C)c1
mortality at 25 mg/kg (Mythimna separata [7]): 20%
mortality at 50 mg/kg (Mythimna separata [6]): 90%
mortality at 10 mg/kg (Mythimna separata [8]): 0%
mortality at 1 mg/kg (Culicidae [1]): 0%
mortality at 200 mg/kg (Mythimna separata [2]): 100%
mortality at 2 mg/kg (Culicidae [3]): 70%
mortality at 100 mg/kg (Mythimna separata [5]): 100%

COc1cccc(C(=O)N(NC(=O)c2ccc3c(c2C)CC(C)(C)O3)C(C)(C)C)c1
mortality at 25 mg/kg (Mythimna separata [7]): 0%
mortality at 50 mg/kg (Mythimna separata [6]): 20%
mortality at 1 mg/kg (Culicidae [1]): 30%
mortality at 200 mg/kg (Mythimna separata [2]): 100%
mortality at 2 mg/kg (Culicidae [3]): 40%
mortality at 0.5 mg/kg (Culicidae [4]): 10%
mortality at 100 mg/kg (Mythimna separata [5]): 30%

Cc1c(C(=O)NN(C(=O)c2cc(Cl)cc(Cl)c2)C(C)(C)C)ccc2c1CC(C)(C)O2
mortality at 1 mg/kg (Culicidae [1]): 20%
mortality at 200 mg/kg (Mythimna separata [2]): 60%
mortality at 2 mg/kg (Culicidae [3]): 30%
mortality at 0.5 mg/kg (Culicidae [4]): 10%
mortality at 100 mg/kg (Mythimna separata [5]): 0%

Cc1c(C(=O)NN(C(=O)c2ccccc2Cl)C(C)(C)C)ccc2c1CC(C)(C)O2
mortality at 1 mg/kg (Culicidae [1]): 20%
mortality at 200 mg/kg (Mythimna separata [2]): 60%
mortality at 2 mg/kg (Culicidae [3]): 70%
mortality at 0.5 mg/kg (Culicidae [4]): 0%
mortality at 100 mg/kg (Mythimna separata [5]): 0%
